Measured values published in PubChem BioAssay AID504837 (Johns Hopkins Ion Channel Center, 2011).
Values joined by “and” are separate entries in the source; they are usually repeats but may differ in a detail not shown here. Equal values may be shown once. Active and inactive are the calls of the source.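 How the source made its calls: active means lowers KCNQ2 potassium channel current at one or more tested doses and a dose response curve can be fitted; inactive means no current drop at any dose, or no curve.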

Target: Potassium voltage-gated channel subfamily KQT member 2 (Rattus norvegicus) (UniProt O88943)
Sequence (O88943 whole entry, looked up): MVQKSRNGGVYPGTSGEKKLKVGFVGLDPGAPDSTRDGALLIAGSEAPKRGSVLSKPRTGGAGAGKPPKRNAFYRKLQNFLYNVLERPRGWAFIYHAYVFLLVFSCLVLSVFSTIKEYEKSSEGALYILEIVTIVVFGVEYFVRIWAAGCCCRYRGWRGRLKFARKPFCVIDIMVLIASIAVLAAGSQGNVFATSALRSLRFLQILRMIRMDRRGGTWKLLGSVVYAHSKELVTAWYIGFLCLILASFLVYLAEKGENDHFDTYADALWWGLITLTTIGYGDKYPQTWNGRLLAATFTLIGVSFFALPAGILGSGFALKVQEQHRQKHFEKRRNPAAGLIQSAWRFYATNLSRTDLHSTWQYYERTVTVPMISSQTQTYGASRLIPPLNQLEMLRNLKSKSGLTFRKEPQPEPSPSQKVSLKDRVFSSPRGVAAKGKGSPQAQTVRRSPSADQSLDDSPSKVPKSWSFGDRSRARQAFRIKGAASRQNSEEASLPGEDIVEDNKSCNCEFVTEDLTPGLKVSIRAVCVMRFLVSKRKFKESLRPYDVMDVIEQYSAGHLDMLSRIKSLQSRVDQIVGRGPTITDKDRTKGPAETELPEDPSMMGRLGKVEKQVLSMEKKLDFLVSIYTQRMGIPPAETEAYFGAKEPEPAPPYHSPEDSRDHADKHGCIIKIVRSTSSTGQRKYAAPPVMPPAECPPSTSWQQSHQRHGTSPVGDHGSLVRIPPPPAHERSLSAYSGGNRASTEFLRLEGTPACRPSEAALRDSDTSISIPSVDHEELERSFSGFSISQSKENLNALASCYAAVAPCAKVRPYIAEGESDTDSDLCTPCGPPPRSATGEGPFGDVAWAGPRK
Assay: blockers of rat KCNQ2 potassium current – automated electrophysiology, CHO cells, orthogonal assay for KCNQ2 inhibitor project, SAR follow-up (AID 504837)
Conditions: automated patch clamp current; for current change, negative = inhibition: at 30 µM (top of the series)
Summary of the method: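 Probe or stimulus: 2,000 ms depolarization to +40 mV from -90 mV | Test system: KCNQ2-expressing CHO cells | Signal: Automated perforated-patch clamp (amphotericin B), steady-state current at +40 mV | Read-out basis: Percent current change relative to pre-compound current | Repeats: Four replicates per concentration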

current change, negative = inhibition | IC50 | SMILES
inactive | – | CCC(CC)C(=O)NCC(c1ccco1)N1CCOCC1 (configuration not stated)
inactive | – | CC(C)(C)C1CCC(C(=O)NCC(c2cccs2)N2CCOCC2)CC1 (configuration not stated)
– | 1.73 µM | O=C(CC1CCCCC1)NCC(c1cccs1)N1CCOCC1 (configuration not stated)
– | 0.14 µM | O=C(NC[C@@H](c1cccs1)N1CCOCC1)C12CC3CC(CC(C3)C1)C2
inactive | 8.98 µM | Cc1ccc(OCCC(=O)NCC(c2cccs2)N2CCOCC2)cc1 (configuration not stated)
inactive | – | O=C(NCC(c1ccco1)N1CCOCC1)C1CCCCC1 (configuration not stated)
inactive | – | Cc1ccc(C(CNC(=O)C2(C)CC2(Cl)Cl)N2CCOCC2)o1 (configuration not stated)
inactive | – | O=C(NCC(c1ccco1)N1CCOCC1)C1CC1 (configuration not stated)
inactive | – | CC(C)C(=O)NCC(c1cccs1)N1CCOCC1 (configuration not stated)
inactive | – | CC(C)(C)C(=O)NCC(c1cccs1)N1CCOCC1 (configuration not stated)
inactive | – | CC(C)(C)c1ccc(OCCC(=O)NCC(c2cccs2)N2CCOCC2)cc1 (configuration not stated)
inactive | – | Cc1ccc(OCC(=O)NCC(c2cccs2)N2CCOCC2)cc1 (configuration not stated)
– | 3.2 µM | O=C(NCC(c1cccs1)N1CCOCC1)C1COc2ccc(Cl)cc2C1 (configuration not stated)
– | 0.91 µM and 0.44 µM | O=C(NCC(c1cccs1)N1CCOCC1)C12CC3CC(CC(C3)C1)C2 (configuration not stated)
inactive | – | CN1CCN(C(CNC(=O)CC(C)(C)C)c2cccs2)CC1 (configuration not stated)
inactive | – | CCCCC1CCC(C(=O)NCC(c2ccco2)N2CCOCC2)CC1 (configuration not stated)
inactive | – | CC(C)CC(=O)NCC(c1cccs1)N1CCOCC1 (configuration not stated)
inactive | – | Cc1ccc(C(CNC(=O)C2CCC2)N2CCOCC2)o1 (configuration not stated)
inactive | – | CCCCC1CCC(C(=O)NC[C@@H](c2ccco2)N2CCOCC2)CC1 (some centres not stated)
– | 8.36 µM | CC1Oc2ccccc2OC1C(=O)NCC(c1cccs1)N1CCOCC1 (configuration not stated)
– | 8.48 µM | O=C(NC[C@H](c1cccs1)N1CCOCC1)C12CC3CC(CC(C3)C1)C2
– | 1.2 µM | O=C(NCC(c1ccco1)N1CCOCC1)C(c1ccccc1)c1ccccc1 (configuration not stated)
– | 9.51 µM | CC1(C(=O)NCC(c2cccs2)N2CCOCC2)CC1(Cl)Cl (configuration not stated)
inactive | – | CN1CCN(C(CNC(=O)C23CC4CC(CC(C4)C2)C3)c2cccs2)CC1 (configuration not stated)
inactive | – | COc1ccccc1C(=O)NCC(c1cccs1)N1CCOCC1 (configuration not stated)
– | 2.93 µM | O=C(NCC(c1cccs1)N1CCOCC1)C1CCCCC1 (configuration not stated)
